Assay outcomes (PubChem)
Compounds with a hit are over-represented: about 1.5% of the library has one in this group of screens.
T cell HTS: modulators of CD8 T cell-vesicle binding, primary screen, mouse 2C CD8+ T cells, flow cytometry; 2C CD8+ T cell-vesicle binding; hits give low values; response (vesicle binding), % at 7 µM; actives 0.068% (n = 330,000); AID 2052, 2009;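 active means response, share of CD8 T cells binding vesicles, and their 90th percentile fluorescence all below set limits, cut at about 80% in these data, passing the limit was not always enough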;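 further: values below 100% mean blocked vesicle binding to the CD8+ T cells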
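Material: murine 2C transgenic CD8+ T lymphocytes / Also added: QL9-peptide-loaded Drosophila micro-vesicles bearing Ld, ICAM-1 and B7-1 / Schedule: binding step 1.5 h, 37 °C, antibody labelling 20 min, ice / Signal: flow cytometry, PE anti-B7-1 (FL2) versus Alexa647 anti-CD8 (FL8), PFA-fixed / Evaluation: percent CD8+ FL2 mean versus row control / Benchmarks: naked versus QL9-loaded vesicles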
LANA-H2A inh: blockers of LANA interaction with H2A/H2B – biochemical, FP readout, HTS, primary screen | Protein LANA1 (Human herpesvirus 8 type P (isolate GK18)), Q9QR71 | cell-free LANA-H2A/H2B peptide, fluorescence polarization | inhibition, % (concentration not given with the values) | actives 0.6% (n = 320,000) | AID 2629, 2010; in the data active means inhibition mostly above about 10%, no sharp cut-off; inactive means mostly below about 6.7%
Arrestin-AP2 inh: inhibitors of beta-arrestin/AP2 binding, primary screen, biochemical, GPCR trafficking, flow cytometry | FITC-arrestin peptide / GST-AP2 beads; AP2 beta2 appendage carries R879A mutation | beta-arrestin 1 C-terminal peptide binding to AP2 beta2-adaptin appendage (human) | inhibition, % at 10 µM | actives 0.31% (n = 340,000);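 active means inhibition above a set limit, near 3 SD of compounds lacking own fluorescence, cut at about 54% in these data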;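 further: plate controls were DMSO wells for no effect and 5 µM unlabelled arrestin peptide for full effect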
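System: GST-AP2 R879A glutathione beads | Also added: FITC-arrestin peptide, 50 nM | Times: 12 min plus 1 h, RT | Signal: Bead flow cytometry, FITC channel | Buffer or medium: PBS with 0.05% Tween 20 and 0.1% BSA | Read-out basis: Percent drop in bead-associated FITC signal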
HDAC3 inhib: HDAC3 deacetylase inhibitors, primary screen, biochemical, fluorescence, cell-free homogeneous. Histone deacetylase 3 (Homo sapiens), O15379. AID 2718, 2010. recombinant HDAC3, fluorogenic peptide/trypsin coupled. actives 0.15% (n = 320,000). inhibition, % at 8.3 µM; in the data active means inhibition above about 26%, passing the limit was not always enough; inconclusive means no clear call, values can overlap the other calls
Target sequence (O15379 whole entry, looked up): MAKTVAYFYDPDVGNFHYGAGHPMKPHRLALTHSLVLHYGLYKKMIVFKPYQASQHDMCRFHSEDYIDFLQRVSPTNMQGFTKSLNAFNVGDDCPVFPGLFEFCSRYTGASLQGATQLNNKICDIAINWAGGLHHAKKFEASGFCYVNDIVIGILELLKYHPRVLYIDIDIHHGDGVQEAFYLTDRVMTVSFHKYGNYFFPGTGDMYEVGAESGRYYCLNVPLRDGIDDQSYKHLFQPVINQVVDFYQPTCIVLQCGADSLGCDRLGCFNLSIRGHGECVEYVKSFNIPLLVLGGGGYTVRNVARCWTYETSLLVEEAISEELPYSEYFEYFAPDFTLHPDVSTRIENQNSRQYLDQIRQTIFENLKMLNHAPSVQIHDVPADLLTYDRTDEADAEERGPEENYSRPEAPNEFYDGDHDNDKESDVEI
Pemphigus Ab inh: inhibitors of pemphigus antibody binding to DSG3, primary screen, biochemical, bead-based, flow cytometry, scFv-GFP. Desmoglein-3 (Homo sapiens), P32926. DSG3-coupled beads, scFv-anti-DSG3-GFP binding; hits give low values. binding (percent of control), % at 10 µM. actives 0.48% (n = 310,000). AID 588358, 2011;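 active means binding more than 3 SD below its plate's average and above zero; inconclusive means below that plate limit but binding exactly zero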;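 further: hits lower antibody fragment binding to DSG3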
Arr AP2 CP1: inhibitors of arrestin peptide binding to AP2, confirmation, biochemical, cherry pick 1, flow cytometry beads; GST-AP2 beads, FITC arrestin peptide binding; GST-fused beta2-adaptin appendage, R879A mutant; AID 504908, 2011; shares compounds with Arrestin-AP2 inh; actives 2% (n = 1,300); inhibition, % at 10 µM;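 active means inhibition above a set limit, roughly 3 SD of non-fluorescent compound noise, cut at about 38% in these data; inactive means inhibition at or below that limit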;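 further: loss of bead fluorescence from 50 nM FITC arrestin peptide bound to appendage; 0% = negative control wells and 100% = excess unlabelled arrestin peptide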
GST GSH counter: GST-fluorescein capture on glutathione beads, confirmation, artefact control for arrestin-AP2 inhibitor project, biochemical, cherry pick 1, flow cytometry; shares compounds with Arrestin-AP2 inh; GST-fluorescein binding to GSH beads, fluorescence, counter-screen; inhibition, % at 10 µM; actives 2% (n = 1,300); AID 588338, 2011;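 active means inhibition above 50%, about 3 SD of the inhibition seen with non-fluorescent compounds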;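 further: fluorescein maleimide labelled GST captured on 4 micron glutathione beads; higher means more loss of bead fluorescence from quenching or blocked binding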
An asterisk follows results filed as active; i = inactive; ? = inconclusive; / = no result given; ! = a repeat was not active.

SMILES	T cell HTS	LANA-H2A inh	Arrestin-AP2 inh	HDAC3 inhib	Pemphigus Ab inh	Arr AP2 CP1	GST GSH counter
CCOCCCNc1nc2nc3ccc(C)cn3c(=O)c2cc1C(=O)NCC1CCCO1 (stereo not drawn)	267	1	-8	-420	102	/	/
CCc1ccccc1NC(=O)CSc1nc(-c2ccccc2)nn1C(=O)c1cccc([N+](=O)[O-])c1	538	-4	/	4	/	/	/
COc1cc(Cl)c(C)cc1NC(=O)CN1CCN(C(=O)c2cccs2)CC1	/	/	/	/	107	/	/
Cc1ccc(C2=C(c3ccc([N+](=O)[O-])cc3)C(=O)OC2)cc1C	293	2	54*	3	97	-5	0
COc1cc(C(=O)OCC(=O)Nc2nnc(-c3ccccc3)o2)cc(OC)c1OC	304	/	55*	/	106	-6	-8
O=C(COC(=O)C1(c2ccccc2F)CCCC1)NCc1cccs1	136	5	58*	-3	110	-3	-5
O=C(Nc1ccc(Oc2ccc(Br)cc2)cc1)C1=CC=CN2CCS(=O)(=O)N=C12	622	4	-9	-4	104	/	/
CC1Cc2cc(/C(O)=C3/C(=O)C(=O)N(CCN4CCOCC4)C3c3ccc([N+](=O)[O-])cc3)ccc2O1 (stereo not drawn)	167	-3	-2	10	111	/	/
Nc1ccc2c(C(F)(F)F)cc(C(F)(F)F)nc2n1	178	0	56*	-88	102	-3	-6
O=C(Nc1cc(Cl)ccc1Oc1ccccc1)c1ccc(F)cc1	261	1	61*	0	99	-8	-10
O=C(NCC1CCCO1)c1ccc2c(c1)C(=O)N(C1CCCCC1)C2=O (stereo not drawn)	889	5	10	-4	89	/	/
O=C(Cc1cccc(NC(=O)C2CCCN(C(=O)C3CCCC3)C2)c1)Nc1cccc(C(=O)N2CCCCC2)c1 (stereo not drawn)	/	/	-19	/	100	/	/
CC#CC(=O)N1CCC(n2nccc2NC(=O)CCc2ccccc2)CC1	/	/	/	/	106	/	/
CCNS(=O)(=O)c1ccc(NC(=O)Cn2nc(C(F)(F)F)cc2C)cc1	313	2	62*	7	97	7	5
O=C(N1CCOCC1)n1nnc2ccccc21	140	-1	0	0	96	/	/
COc1ccccc1CCN1CCCC(CN(C)C(=O)CCC(N)=O)C1 (stereo not drawn)	398	-7	7	-6	103	/	/
Cc1ccccc1CN1CCN(CC2CC2)CC1CCO (stereo not drawn)	189	3	57*	0	118	4	-4
CC1(C)C(=O)Nc2ccccc2N1C(=O)COc1cc(Cl)ccc1Cl	496	2	14	5	104	/	/
Cc1cc(C(=O)OCC(=O)NCCc2ccccc2)c2ccccc2n1	371	2	54*	-1	103	4	1
CCn1c(CC(=O)Nc2ccc(OC)cc2)nnc1SCC(=O)N1CCOCC1	465	4	66*	-3	110	6	-8
COc1ccc(OCC(=O)O/N=C(\N)c2ccc(OC)cc2)cc1	608	3	0	4	103	/	/
CCn1ncc(Cl)c1C(=O)Nc1cc([N+](=O)[O-])ccc1OC	80	0	106*	0	87	-2	14
COC(=O)c1cc(C(=O)NCc2ccc3c(c2)OCO3)cc([N+](=O)[O-])c1	146	1	5	-2	122	/	/
Cc1c(N(C(=O)Nc2ccccc2)C2=NCC(C)S2)c(=O)n(-c2ccccc2)n1C (stereo not drawn)	324	-4	98*	-6	101	-3	-1
Cc1cc(NC(=O)c2cnn3c(C(F)F)cc(-c4ccccc4)nc23)no1	136	-2	1	5	101	3	2
SMILES	T cell HTS	LANA-H2A inh	Arrestin-AP2 inh	HDAC3 inhib	Pemphigus Ab inh	Arr AP2 CP1	GST GSH counter
CCCc1cc(C(=O)N2CCN(c3ccc(C(F)(F)F)cn3)CC2)sc1C	264	4	8	8	105	/	/
CCOc1ccc(-c2csc(NC(=O)CSCC(=O)O)n2)c2ccccc12	126	-12	62*	6	94	7	0
Cc1nc2ccccc2cc1C(=O)N/N=C/c1ccco1	170	-1	1	5	86	/	/
CCN(CC(=O)NCc1ccc(Cl)cc1)C(=O)CCc1ccccc1	713	-1	29	2	94	/	/
O=C(COc1ccc(Cl)cc1)NCCNC(=O)c1ccccn1	175	2	17	1	93	/	/
Cc1noc(C)c1CSc1ncnc2sc(C)c(C)c12	207	4	105*	4	104	-7	2
Cc1cc(NC(=O)c2cnn3c(C(F)F)cc(C4CC4)nc23)no1	455	0	19	7	116	/	/
Cc1ccc(OCC(COCc2ccccc2)NC(C)C)cc1 (stereo not drawn)	574	3	3	-7	95	/	/
CCCCCc1nc2sc3c(c2c(=O)n1N)CCC3	162	1	97*	1	95	-6	-3
CC(C)NC(=O)C1CC(=O)N(CCc2ccc(F)cc2)C1 (stereo not drawn)	/	/	/	/	100	/	/
CN(CC1CCCN(CCc2ccc(Cl)cc2)C1)C(=O)c1ccco1 (stereo not drawn)	265	2	10	-3	102	/	/
CCn1c2ccccc2c2cc(NC(=O)COC(=O)c3ccc(NC(=O)CC#N)cc3)ccc21	107	1	-4	2	69*	/	/
O=C(NCc1ccco1)c1cc(S(=O)(=O)N2CCCC2)ccc1Cl	352	6	54*	-5	109	1	-15
O=C(Nc1ccc2c(c1)OCO2)c1c[nH]c(=O)n(-c2ccc(F)cc2)c1=O	418	3	5	-6	88	/	/
Cc1ccc(CN2C(=O)CCC2C(=O)NCc2ccco2)cc1 (stereo not drawn)	336	3	92*	1	104	13	1
CCC(C)NC(=O)C1CCC(CNS(=O)(=O)c2cccc3nsnc23)CC1 (stereo not drawn)	327	-1	54*	3	/	2	1
O=[N+]([O-])c1ccccc1N/N=C/c1ccc2c(c1)OCO2	/	/	18	/	92	/	/
COc1ccc(S(=O)(=O)NCCC(=O)N2CCCC2)cc1N(C)S(C)(=O)=O	206	0	56*	-3	98	-2	-10
Cc1ccc2c(c1C)NC(C(=O)O)C1CC=CC21 (stereo not drawn)	274	27*	26	?	35*	/	/
